# Measured values from different studies.
# Lines come from different studies, so protocols differ.
# Target: Mitogen-activated protein kinase kinase kinase 2 (MAP3K2, Homo sapiens, UniProt Q9Y2U5)
# One construct used (Q9Y2U5 1-619): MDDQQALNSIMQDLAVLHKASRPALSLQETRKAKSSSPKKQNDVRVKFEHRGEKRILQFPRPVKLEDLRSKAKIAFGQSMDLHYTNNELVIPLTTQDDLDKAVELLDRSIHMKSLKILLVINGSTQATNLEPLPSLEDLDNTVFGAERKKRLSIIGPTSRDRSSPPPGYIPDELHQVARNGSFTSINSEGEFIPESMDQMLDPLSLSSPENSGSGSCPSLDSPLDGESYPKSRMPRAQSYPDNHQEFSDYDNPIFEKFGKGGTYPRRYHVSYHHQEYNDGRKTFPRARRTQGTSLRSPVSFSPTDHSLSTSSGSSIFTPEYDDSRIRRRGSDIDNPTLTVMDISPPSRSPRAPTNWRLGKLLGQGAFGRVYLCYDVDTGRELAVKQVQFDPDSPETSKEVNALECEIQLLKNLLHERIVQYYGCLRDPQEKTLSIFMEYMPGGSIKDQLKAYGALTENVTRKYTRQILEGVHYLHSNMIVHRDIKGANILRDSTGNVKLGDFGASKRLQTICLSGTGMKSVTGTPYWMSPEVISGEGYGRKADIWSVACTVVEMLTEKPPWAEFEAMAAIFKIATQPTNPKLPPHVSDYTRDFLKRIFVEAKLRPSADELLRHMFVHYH
Structure (SMILES),read-out,action,technique,concentration,measurement,result
Cn1cncc1[C@](O)(COc1ccc(C#N)cc1-c1ccc(OC(F)(F)F)cc1)c1ccc(C#N)cc1,cell-free assay,,competition with immobilised ligand,1 µM,remaining binding,77%
Cc1nn(C)cc1-c1nc2c(N3CCN(Cc4ccc(Cl)cc4)CC3)c(Cl)cnc2[nH]1,binding,,competition with immobilised ligand,1 µM,remaining binding,77%
CC(C)(C)c1cc(C=C(C#N)C#N)cc(Br)c1O,enzyme activity,inhibitor,,0.5 µM,remaining activity,93.7%
COc1ncccc1-c1cnn2ccc(N3CCN(C(=O)OC(C)C)CC3)nc12,binding,,competition with immobilised ligand,1 µM,remaining binding,100%
N#CC1(c2ccccn2)CCN(Cc2cc(C(=O)O)c(=O)n3ccccc23)CC1,cell-free assay,,competition with immobilised ligand,1 µM,remaining binding,76%
COc1cc(Nc2ncc(F)c(Nc3ccc4c(n3)NC(=O)C(C)(C)O4)n2)cc(OC)c1OC,binding,,competition with immobilised ligand,10 µM,inhibition,99%
Cn1cc(-c2cccc(N3CCc4c(sc5c4CC(C)(C)C5)C3=O)c2CO)cc(Nc2ccncn2)c1=O,enzyme activity,inhibitor,,1 µM,inhibition,-2%
COCc1c(-c2cc3cc(C)cc(OC)c3s2)c2c(N)ncnn2c1CN1CCNC(=O)C1,cell-free assay,,competition with immobilised ligand,1 µM,inhibition,98.8%
Nc1ncc(-c2nc(N3CCOCC3)nc(N3CCOCC3)n2)c(C(F)F)n1,binding,,competition with immobilised ligand,10 µM,remaining binding,71%
Cn1cc(-c2cc(F)cc(N3CCn4c(cc5c4CCCC5)C3=O)c2CO)cc(Nc2ccc(N3CCN(C4COC4)CC3)cn2)c1=O,enzyme activity,inhibitor,,0.1 µM,inhibition,-1%
O=c1[nH]c2ccccc2n1C1CCN(Cc2ccc(-c3[nH]c4cc5ncnc5cc4nc3-c3ccccc3)cc2)CC1,cell-free assay,,,0.5 µM,remaining signal,92.4%
